Assay results published in ChEMBL document CHEMBL1142136, “Contribution of target gene mutations and efflux to decreased susceptibility of Salmonella enterica serovar typhimurium to fluoroquinolones and other antimicrobials” (2007).
Converted amounts (≈) assume the structure as drawn.

Assays:
Type in all cases: functional, Salmonella enterica subsp. enterica serovar Typhimurium
Salmonella typhimurium [1] = test: Antimicrobial activity against Salmonella enterica serovar Typhimurium CHS38 acrAB::Kan with GyrA D87G mutation
Method in brief: (§1)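 MICs measured by broth microdilution on the Sensititre automated system and interpreted by CLSI broth microdilution standards. Ciprofloxacin was also tested by agar dilution, widening the range to 0.0075–128 μg/ml. Quality control strains were E. coli ATCC 25922 and 35218, E. faecalis ATCC 29212, S. aureus ATCC 29213 and P. aeruginosa ATCC 27853.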

Salmonella typhimurium [2] = test: Antimicrobial activity against Salmonella enterica serovar Typhimurium CHS14 acrAB::Kan with GyrA D87G mutation; method in brief: as §1
Salmonella typhimurium [3] = test: Antimicrobial activity against Salmonella enterica serovar Typhimurium S21-4 tolC::Kan with GyrA S83F, ParC S80I mutation; method in brief: as §1
Salmonella typhimurium [4] = test: Antimicrobial activity against Salmonella enterica serovar Typhimurium CS3 gyrA+ with GyrA S83F, D87N, ParC S80I mutation; method in brief: as §1
Salmonella typhimurium [5] = test: Antimicrobial activity against Salmonella enterica serovar Typhimurium CS3 tolC::Kan with GyrA S83F, D87N, parC S80I mutation; method in brief: as §1
Salmonella typhimurium [6] = test: Antimicrobial activity against Salmonella enterica serovar Typhimurium S21 acrAB::Kan
Method in brief: (§2)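 MICs by automated broth microdilution panels, interpreted to CLSI broth microdilution standards. Ciprofloxacin additionally tested by agar dilution across 0.0075 to 128 μg/ml. Quality control strains: E. coli ATCC 25922 and 35218, Enterococcus faecalis ATCC 29212, S. aureus ATCC 29213, P. aeruginosa ATCC 27853. Test strains are kanamycin-marked deletion mutants of ground-beef isolate S21.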

Salmonella typhimurium [7] = test: Antimicrobial activity against Salmonella enterica serovar Typhimurium CS1 acrAB::Kan with GyrA S83F, D87N, ParC S80I mutation; method in brief: as §1
Salmonella typhimurium [8] = test: Antimicrobial activity against Salmonella enterica serovar Typhimurium CHS38 tolC::Kan with GyrA D87G mutation; method in brief: as §1
Salmonella typhimurium [9] = test: Antimicrobial activity against Salmonella enterica serovar Typhimurium CS1 gyrA+ with GyrA S83F, D87N, ParC S80I mutation; method in brief: as §1
Salmonella typhimurium [10] = test: Antimicrobial activity against Salmonella enterica serovar Typhimurium CS3 acrAB::Kan with GyrA S83F, D87N, ParC S80I mutation; method in brief: as §1
Salmonella typhimurium [11] = test: Antimicrobial activity against Salmonella enterica serovar Typhimurium CS1 tolC::Kan with GyrA S83F, D87N, ParC S80I mutation; method in brief: as §1
Salmonella typhimurium [12] = test: Antimicrobial activity against Salmonella enterica serovar Typhimurium CHS14 with GyrA D87G mutation; method in brief: as §1
Salmonella typhimurium [13] = test: Antimicrobial activity against Salmonella enterica serovar Typhimurium CHS14 tolC::Kan with GyrA D87G mutant; method in brief: as §1
Salmonella typhimurium [14] = test: Antimicrobial activity against Salmonella enterica serovar Typhimurium CS3 with GyrA S83F, D87N, ParC S80I mutation; method in brief: as §1
Salmonella typhimurium [15] = test: Antimicrobial activity against Salmonella enterica serovar Typhimurium CS9 with GyrA S83F, D87N, ParC S80I mutation; method in brief: as §1
Salmonella typhimurium [16] = test: Antimicrobial activity against Salmonella enterica serovar Typhimurium CS9 acrAB::Kan with GyrA S83F, D87N, ParC S80I mutation; method in brief: as §1
Salmonella typhimurium [17] = test: Antimicrobial activity against Salmonella enterica serovar Typhimurium CS9 tolC::Kan with GyrA S83F, D87N, ParC S80I mutation; method in brief: as §1
Salmonella typhimurium [18] = test: Antimicrobial activity against Salmonella enterica serovar Typhimurium S21-1 gyrA+; method in brief: as §1
Salmonella typhimurium [19] = test: Antimicrobial activity against Salmonella enterica serovar Typhimurium CHS18 with GyrA S38F mutation; method in brief: as §1
Salmonella typhimurium [20] = test: Antimicrobial activity against Salmonella enterica serovar Typhimurium CHS18 gyrA+ with GyrA S38F mutation; method in brief: as §1
Salmonella typhimurium [21] = test: Antimicrobial activity against Salmonella enterica serovar Typhimurium CHS38 gyrA+ with GyrA D87G mutation; method in brief: as §1
Salmonella typhimurium [22] = test: Antimicrobial activity against Salmonella enterica serovar Typhimurium CHS38 with GyrA D87G mutation; method in brief: as §1
Salmonella typhimurium [23] = test: Antimicrobial activity against Salmonella enterica serovar Typhimurium S21 gyrA+; method in brief: as §1
Salmonella typhimurium [24] = test: Antimicrobial activity against Salmonella enterica serovar Typhimurium CHS14 gyrA+ with GyrA D87G mutation; method in brief: as §1
Salmonella typhimurium [25] = test: Antimicrobial activity against Salmonella enterica serovar Typhimurium S21 tolC::Kan; method in brief: as §2
Salmonella typhimurium [26] = test: Antimicrobial activity against Salmonella enterica serovar Typhimurium CHS18 tolC::Kan with GyrA S38F mutation; method in brief: as §1
Salmonella typhimurium [27] = test: Antimicrobial activity against Salmonella enterica serovar Typhimurium CS9 gyrA+ with GyrA S83F, D87N, ParC S80I mutation; method in brief: as §1
Salmonella typhimurium [28] = test: Antimicrobial activity against Salmonella enterica serovar Typhimurium CS1 with GyrA S83F, D87N, ParC S80I mutation; method in brief: as §1
Salmonella typhimurium [29] = test: Antimicrobial activity against Salmonella enterica serovar Typhimurium S21; method in brief: as §1
Salmonella typhimurium [30] = test: Antimicrobial activity against Salmonella enterica serovar Typhimurium CHS18 acrAB::Kan with GyrA S38F mutation; method in brief: as §1
Salmonella typhimurium [31] = test: Antimicrobial activity against Salmonella enterica serovar Typhimurium S21-3 gyrA+ with ParC S80I mutation; method in brief: as §1
Salmonella typhimurium [32] = test: Antimicrobial activity against Salmonella enterica serovar Typhimurium S21-3 with GyrA S83F, ParC S80I mutation; method in brief: as §1
Salmonella typhimurium [33] = test: Antimicrobial activity against Salmonella enterica serovar Typhimurium S21-2 with GyrA S83F, ParC S80I mutation; method in brief: as §1
Salmonella typhimurium [34] = test: Antimicrobial activity against Salmonella enterica serovar Typhimurium S21-4 gyrA+ with ParC S80I mutation; method in brief: as §1
Salmonella typhimurium [35] = test: Antimicrobial activity against Salmonella enterica serovar Typhimurium S21-2 gyrA+ with ParC S80I mutation; method in brief: as §1
Salmonella typhimurium [36] = test: Antimicrobial activity against Salmonella enterica serovar Typhimurium S21-1 GyrA S83F mutant; method in brief: as §1
Salmonella typhimurium [37] = test: Antimicrobial activity against Salmonella enterica serovar Typhimurium S21-4 with GyrA S83F, ParC S80I mutation; method in brief: as §1

Structure (SMILES)	MIC (Salmonella typhimurium [1])	MIC (Salmonella typhimurium [2])	MIC (Salmonella typhimurium [4])	MIC (Salmonella typhimurium [5])	MIC (Salmonella typhimurium [6])	MIC (Salmonella typhimurium [7])	MIC (Salmonella typhimurium [8])	MIC (Salmonella typhimurium [9])	MIC (Salmonella typhimurium [10])	MIC (Salmonella typhimurium [11])	MIC (Salmonella typhimurium [12])	MIC (Salmonella typhimurium [13])	MIC (Salmonella typhimurium [14])	MIC (Salmonella typhimurium [15])	MIC (Salmonella typhimurium [16])	MIC (Salmonella typhimurium [17])	MIC (Salmonella typhimurium [18])	MIC (Salmonella typhimurium [19])	MIC (Salmonella typhimurium [20])	MIC (Salmonella typhimurium [21])	also measured
O=C(N[C@H](CO)[C@H](O)c1ccc([N+](=O)[O-])cc1)C(Cl)Cl [CHLORAMPHENICOL]	4 µg/mL (≈ 12.4 µM)	< 2 µg/mL	> 32 µg/mL	> 32 µg/mL	< 2 µg/mL	> 32 µg/mL	4 µg/mL (≈ 12.4 µM)	> 32 µg/mL	> 32 µg/mL	> 32 µg/mL	8 µg/mL (≈ 24.8 µM)	< 2 µg/mL	> 32 µg/mL	> 32 µg/mL	> 32 µg/mL	> 32 µg/mL	> 32 µg/mL	8 µg/mL (≈ 24.8 µM)	4 µg/mL (≈ 12.4 µM)	32 µg/mL (≈ 99 µM)	MIC (Salmonella typhimurium [3]): 32 µg/mL (≈ 99 µM); MIC (Salmonella typhimurium [22]): 32 µg/mL (≈ 99 µM); MIC (Salmonella typhimurium [23]): 8 µg/mL (≈ 24.8 µM); MIC (Salmonella typhimurium [24]): 8 µg/mL (≈ 24.8 µM); MIC (Salmonella typhimurium [25]): < 2 µg/mL; MIC (Salmonella typhimurium [26]): 2 µg/mL (≈ 6.19 µM); MIC (Salmonella typhimurium [27]): > 32 µg/mL; MIC (Salmonella typhimurium [28]): > 32 µg/mL; MIC (Salmonella typhimurium [29]): 8 µg/mL (≈ 24.8 µM); MIC (Salmonella typhimurium [30]): 2 µg/mL (≈ 6.19 µM)
CO/N=C(\C(=O)N[C@@H]1C(=O)N2C(C(=O)O)=C(CSC(=O)c3ccco3)CS[C@H]12)c1csc(N)n1 [CEFTIOFUR]	0.12 µg/mL (≈ 0.229 µM)	< 0.12 µg/mL	1 µg/mL (≈ 1.91 µM)	0.5 µg/mL (≈ 0.955 µM)	< 0.12 µg/mL	0.5 µg/mL (≈ 0.955 µM)	0.12 µg/mL (≈ 0.229 µM)	1 µg/mL (≈ 1.91 µM)	0.5 µg/mL (≈ 0.955 µM)	0.5 µg/mL (≈ 0.955 µM)	1 µg/mL (≈ 1.91 µM)	< 0.12 µg/mL	1 µg/mL (≈ 1.91 µM)	1 µg/mL (≈ 1.91 µM)	0.5 µg/mL (≈ 0.955 µM)	0.5 µg/mL (≈ 0.955 µM)	0.5 µg/mL (≈ 0.955 µM)	1 µg/mL (≈ 1.91 µM)	1 µg/mL (≈ 1.91 µM)	0.5 µg/mL (≈ 0.955 µM)	MIC (Salmonella typhimurium [31]): 4 µg/mL (≈ 7.64 µM); MIC (Salmonella typhimurium [32]): 4 µg/mL (≈ 7.64 µM); MIC (Salmonella typhimurium [33]): 4 µg/mL (≈ 7.64 µM); MIC (Salmonella typhimurium [34]): 4 µg/mL (≈ 7.64 µM); MIC (Salmonella typhimurium [35]): 4 µg/mL (≈ 7.64 µM); MIC (Salmonella typhimurium [36]): 0.5 µg/mL (≈ 0.955 µM); MIC (Salmonella typhimurium [22]): 0.5 µg/mL (≈ 0.955 µM); MIC (Salmonella typhimurium [23]): 0.5 µg/mL (≈ 0.955 µM); MIC (Salmonella typhimurium [24]): 1 µg/mL (≈ 1.91 µM); MIC (Salmonella typhimurium [25]): < 0.12 µg/mL; MIC (Salmonella typhimurium [26]): 0.12 µg/mL (≈ 0.229 µM); MIC (Salmonella typhimurium [27]): 1 µg/mL (≈ 1.91 µM); MIC (Salmonella typhimurium [37]): 4 µg/mL (≈ 7.64 µM); MIC (Salmonella typhimurium [28]): 1 µg/mL (≈ 1.91 µM); MIC (Salmonella typhimurium [29]): 0.5 µg/mL (≈ 0.955 µM); MIC (Salmonella typhimurium [30]): 0.12 µg/mL (≈ 0.229 µM)
CC1(C)S[C@@H]2[C@H](NC(=O)[C@H](N)c3ccccc3)C(=O)N2[C@H]1C(=O)O [AMPICILLIN]	> 32 µg/mL	< 1 µg/mL	> 32 µg/mL	> 32 µg/mL	< 1 µg/mL	> 32 µg/mL	> 32 µg/mL	> 32 µg/mL	> 32 µg/mL	> 32 µg/mL	< 1 µg/mL	< 1 µg/mL	> 32 µg/mL	> 32 µg/mL	> 32 µg/mL	> 32 µg/mL	> 32 µg/mL	2 µg/mL (≈ 5.72 µM)	2 µg/mL (≈ 5.72 µM)	> 32 µg/mL	MIC (Salmonella typhimurium [22]): > 32 µg/mL; MIC (Salmonella typhimurium [23]): 2 µg/mL (≈ 5.72 µM); MIC (Salmonella typhimurium [24]): < 1 µg/mL; MIC (Salmonella typhimurium [25]): < 1 µg/mL; MIC (Salmonella typhimurium [26]): 1 µg/mL (≈ 2.86 µM); MIC (Salmonella typhimurium [27]): > 32 µg/mL; MIC (Salmonella typhimurium [28]): > 32 µg/mL; MIC (Salmonella typhimurium [29]): 2 µg/mL (≈ 5.72 µM); MIC (Salmonella typhimurium [30]): 1 µg/mL (≈ 2.86 µM)
